Reference: ChEMBL document CHEMBL1138651, “Synthesis of small molecule CDC25 phosphatases inhibitors” (Bioorg Med Chem Lett, 2004)
pIC50: −log10 of the molar value.

Molecular target: T1, M-phase inducer phosphatase 3 (Homo sapiens, UniProt P30307)
T1 sequence (P30307 whole entry): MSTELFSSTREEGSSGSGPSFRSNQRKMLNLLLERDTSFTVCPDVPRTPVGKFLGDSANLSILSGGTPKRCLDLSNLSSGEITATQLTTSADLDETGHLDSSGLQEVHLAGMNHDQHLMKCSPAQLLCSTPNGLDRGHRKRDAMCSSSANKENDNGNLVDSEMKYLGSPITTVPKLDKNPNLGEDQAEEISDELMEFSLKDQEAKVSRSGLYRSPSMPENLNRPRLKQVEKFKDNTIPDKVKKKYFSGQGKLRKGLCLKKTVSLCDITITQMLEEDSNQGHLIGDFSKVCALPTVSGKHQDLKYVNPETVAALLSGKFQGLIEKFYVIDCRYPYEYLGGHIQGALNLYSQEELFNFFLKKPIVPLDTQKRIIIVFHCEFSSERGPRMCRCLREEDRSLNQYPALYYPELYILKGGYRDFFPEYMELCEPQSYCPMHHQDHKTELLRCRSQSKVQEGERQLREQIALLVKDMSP
Experiment: Inhibitory concentration for human cell division cycle 25 degree C phosphatase
How it was run: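 Recombinant human CDC25C expressed as an MBP fusion, assayed with 3-O-methylfluorescein phosphate (OMFP) as substrate. Dose-response used to derive IC50, with menadione as positive control. Values are the mean ± SEM of at least two independent experiments. Compounds with IC50 > 80 µM were scored not active.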

| pIC50 | Structure (SMILES) |
| --- | --- |
| 4.68 | COc1cc(CN(C)CCc2ccc([N+](=O)[O-])cc2)cc(N(C)C)c1O |
| 5.40 | COc1cc(N(C)C)cc(CNCCc2ccc([N+](=O)[O-])cc2)c1O |
| 4.73 | CC1=CC(=O)c2ccccc2C1=O [MENADIONE] |

| Structure (SMILES) | pIC50 |
| --- | --- |
| CN(C)c1ccc(O)c(CNCCc2ccc([N+](=O)[O-])cc2)c1 | 5.41 |
| CN(CCc1ccc([N+](=O)[O-])cc1)Cc1cc(N(C)C)ccc1O | 5.25 |

Molecular target: T1, M-phase inducer phosphatase 3
Experiment: Inhibitory concentration for human cell division cycle 25 degree C phosphatase; […]

| Structure (SMILES) | pIC50 |
| --- | --- |
| CN(CCc1ccc([N+](=O)[O-])cc1)Cc1ccccc1O | < 4.10 |
| CN(CCc1ccc([N+](=O)[O-])cc1)Cc1ccc(N(C)C)cc1 | < 4.10 |
| COc1ccc(OC)c(CN(C)CCc2ccc([N+](=O)[O-])cc2)c1 | < 4.10 |
| COc1cccc(CN(C)CCc2ccc([N+](=O)[O-])cc2)c1O | < 4.10 |
| COc1cccc(CN(C)CCc2ccc([N+](=O)[O-])cc2)c1 | < 4.10 |
| CN(CCc1ccc([N+](=O)[O-])cc1)Cc1cc([N+](=O)[O-])ccc1O | < 4.10 |
| COc1cc(N(C)C)ccc1CN(C)CCc1ccc([N+](=O)[O-])cc1 | < 4.10 |
| COc1cccc(CN(C)CCc2ccc([N+](=O)[O-])cc2)c1OC | < 4.10 |
| CN(CCc1ccc([N+](=O)[O-])cc1)Cc1cccc(N(C)C)c1 | < 4.10 |
| CN(CCc1ccc([N+](=O)[O-])cc1)Cc1ccccc1 | < 4.10 |
